Laboratory results taken from publication PMC6531791 (Molecular Metabolism, 2019).

What was measured:
Assay type in all cases: in vivo, mouse
SN DA neurons (TH+) = assay: In situ detection of ROS with dihydroethidium; conditions: following MPTP exposure, with or without Dln101 pre-treatment; n = 4–6 per group
Outline: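 Dihydroethidium, 200 μl of a 1 mg/ml stock in 1% DMSO, was injected into the tail vein. Mice were perfused 3 h later. Midbrain sections were co-immunostained for TH. DHE fluorescence intensity was quantified in TH+ cells, n = 4–6 per group.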

microglia in SN = assay: Microglia immunostaining with IBA-1 antibody in SN; conditions: after MPTP exposure, with or without Dln101 pre-treatment
Outline: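 Sections were blocked in 5% normal goat serum, 1% BSA, 0.1% glycine and 0.1% L-lysine. Rabbit polyclonal anti-IBA-1 (1:3000) was applied overnight at 4 °C, then a biotinylated secondary with ABC/DAB or avidin-Alexa 488. TH was co-stained.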

[1] = Accelerating rotarod test, MPTP model; conditions: WT mice; MPTP after saline, ghrelin or Dln101 pre-treatment; vehicle = 88.9 ± 6.4; mean ± SEM, n = 5–11 per group
[2] = tested on: SN DA neuron mitochondria; assay: Electron microscopy analysis of mitochondrial morphology in SN DA neurons; conditions: for Mitochondrial average area in SN DA cells / Mitochondrial cytoplasmic coverage: WT mice; for Mitochondrial average area in SN DA cells: vehicle = 0.143 ± 0.004, n = 102–473 per group; for Mitochondrial cytoplasmic coverage: vehicle = 9.94% ± 1.1; for average mitochondrial area in SN DA cells / mitochondrial coverage of cytoplasmic area / mitochondrial units per cell: iCre-DAT MFN2KO animals; for average mitochondrial area in SN DA cells: untreated KO = 0.163 ± 0.005; for mitochondrial coverage of cytoplasmic area: untreated KO = 9.35% ± 0.56; for mitochondrial units per cell: untreated KO = 80 ± 12
Outline: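 Mice got test peptide (15 nmoles) or saline s.c. daily for 10 days, 15 min before dark onset. […] Perfusion: ice-cold saline, then 4% PFA/15% picric acid/0.1% glutaraldehyde in 0.1M PB. Sections were freeze-thawed and immunolabelled. Mitochondria required visible cristae and a double membrane. Coverage = summed mitochondrial area / (cell − nucleus area), %.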

[3] = 1 day after MPTP (15 mg/kg), alone or after Dln101 pre-treatment

Question: What does the source list for `CN1CC=C(c2ccccc2)CC1` [MPTP, 1-methyl-4-phenyl-1,2,5,6 tetrahydropyridine]?
Answer: increase in ROS production in SN DA neurons (DHE fluorescence) (SN DA neurons (TH+)): 7.46 fold; microglial morphology / activation in SN (IBA1 immunostaining) (microglia in SN): microglial activation; Latency to fall from the rotarod [1]: 51.0 ± 5.0 s; Mitochondrial average area in SN DA cells ([2]; 4 h after MPTP (15 mg/kg)): 0.112 ± 0.006 μm^2; Mitochondrial cytoplasmic coverage ([2]; 4 h after MPTP (15 mg/kg)): 8.66% ± 0.68; Mitochondrial average area in SN DA cells [2, 3]: 0.176 ± 0.006 μm^2; Mitochondrial cytoplasmic coverage [2, 3]: 6.144% ± 0.51; average mitochondrial area in SN DA cells ([2]; 4h after MPTP, n = 421–1456): 0.179 ± 0.004; mitochondrial coverage of cytoplasmic area ([2]; 4h after MPTP): 10.22 ± 0.69%; mitochondrial units per cell ([2]; 4h after MPTP): 52 ± 6; average mitochondrial area in SN DA cells ([2]; 3days after MPTP): 0.287 ± 0.006; mitochondrial coverage of cytoplasmic area ([2]; 3days after MPTP): 23.32 ± 4.21%; mitochondrial units per cell ([2]; 3days after MPTP): 29 ± 3
